Assay outcomes as filed in PubChem BioAssay.
Shown are actives, neighbours in structure and some others; about 1.9% of the full set was active somewhere.
DNMT1 inh – DNMT1 (human) enzyme inhibition; P26358; DNMT1 molecular beacon, Hinp1I cleavage, fluorescence; inhibition (reported as % activation of signal), % at 10 µM; 360,000 tested, 0.83% active; AID 588458; in the data active = inhibition above about 50%
STEP block – inhibitors of human striatal-enriched phosphatase STEP; inhibition, % at 20 µM; recombinant STEP, OMFP fluorogenic substrate, fluorescence; 360,000 tested, 0.25% active;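 active = inhibition at 20 µM, scaled per plate between control wells, above about 37%, limit read from the data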;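 also: 0% = DMSO with enzyme and substrate and 100% = substrate only without enzyme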
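Measure: Control-normalized % inhibition with plate pattern correction | Test system: STEP phosphatase, cell-free reaction | Medium: pH 6.0 Bis-Tris with DTT and Tween 20 | Technique: Fluorescence, 480/540 nm | Times: Reaction 20 min, ambient temperature | Doses: Single compound dose of 20 µM, 1% DMSO final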
Scp-1 inhibitor – inhibitors of human Scp-1 phosphatase; Q9GZU7; Recombinant Scp1, phosphopeptide, malachite green phosphate absorbance; inhibition, % at 20 µM; 340,000 tested, 0.88% active; AID 493091;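 active = inhibition above about 50% at 20 µM, limit read from the data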;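 also: plate controls were DMSO wells with enzyme for no effect and wells lacking enzyme for full effect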
Target sequence (Q9GZU7 76-261 limits assumed): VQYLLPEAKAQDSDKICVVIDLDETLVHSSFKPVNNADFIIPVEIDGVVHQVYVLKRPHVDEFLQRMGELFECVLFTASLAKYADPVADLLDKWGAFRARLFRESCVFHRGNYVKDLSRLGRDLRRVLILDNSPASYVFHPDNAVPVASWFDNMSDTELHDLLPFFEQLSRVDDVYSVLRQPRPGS
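Test system: SCP-1 catalytic domain; Buffer or medium: Acidic Tris acetate buffer with magnesium and detergent; Also added: Phosphorylated 17-residue peptide substrate; Compound: single 20 µM dose, 1% DMSO; Schedule: enzyme reaction 45 min at room temperature, colour 5 min, stabilisation 30 min; Signal: Phosphate-binding colour reagent, absorbance read at 630 nm.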
SUMO1 PPI mod – alters human SUMO1 binding to SIM partners; inhibition, % at 20 µM; P63165; SUMO1 binding to a labelled peptide, TR-FRET, 1 h; AID 602429; 360,000 tested, 0.33% active; in the data active = inhibition above about 37%
Target sequence (P63165 whole entry, looked up): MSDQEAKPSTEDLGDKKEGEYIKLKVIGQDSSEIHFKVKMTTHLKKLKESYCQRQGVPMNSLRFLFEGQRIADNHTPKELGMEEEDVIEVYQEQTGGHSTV
LMPTP block – LMPTP (human) inhibition | inhibition, % at 20 µM | P24666 | 360,000 tested, 0.22% active | AID 651560 | recombinant LMPTP-A, OMFP fluorogenic substrate, fluorescence intensity;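 active = compounds that cut the enzyme signal by at least half of the control window in the single-dose screen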;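 also: plate controls were DMSO wells with enzyme plus substrate for no effect and substrate without enzyme for full effect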
Target sequence (P24666 whole entry, looked up): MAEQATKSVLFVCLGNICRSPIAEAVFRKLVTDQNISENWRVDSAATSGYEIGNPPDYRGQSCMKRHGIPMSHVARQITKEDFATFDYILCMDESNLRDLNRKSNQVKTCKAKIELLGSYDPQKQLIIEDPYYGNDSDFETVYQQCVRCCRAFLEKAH
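Test system – LMPTP-A enzyme · Amount – LMPTP-A at 0.625 nM final in the reaction · Buffer or medium – Bis-Tris pH 6.0, DTT, detergent · Reagent – OMFP 400 µM · Doses – single 20 µM dose · Schedule – reaction 50 min, room temperature, dark · Detection – fluorescence intensity of OMFP turnover product · Evaluation – percent inhibition versus substrate-only and uninhibited controls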
SUMO HTRF inh – blocks human SUMOylation mediated by UBC9. P63279. HTRF SUMOylation assay, SAE1/SAE2 + UBC9, in vitro. inhibition, % at 35 µM. 290,000 tested, 0.36% active. AID 2006; in the data active = inhibition above about 50%, passing the limit was not always enough
Target sequence (P63279 whole entry, looked up): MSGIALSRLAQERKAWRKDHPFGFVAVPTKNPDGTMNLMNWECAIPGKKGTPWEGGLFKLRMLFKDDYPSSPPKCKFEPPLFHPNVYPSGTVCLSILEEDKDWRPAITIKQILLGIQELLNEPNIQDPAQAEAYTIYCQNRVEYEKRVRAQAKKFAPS
Scp1 confirm – confirmation of human Scp-1 phosphatase inhibitors. shares compounds with Scp-1 inhibitor. recombinant SCP-1 catalytic domain, phosphate release, malachite green absorbance. inhibition, % at 20 µM. 2,500 tested, 61% active;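 also: plate controls were DMSO with enzyme for no effect and buffer wells lacking enzyme for full effect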
Scp-1 MG ctr – counter-screen for Scp-1 inhibitors: colorimetric interference. shares compounds with Scp-1 inhibitor. Colorimetric interference counterscreen, malachite green absorbance 630 nm. apparent inhibition (interference), % at 20 µM. 2,500 tested, under 10 active. AID 540313;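 also: compounds added after enzyme reaction finished so only phosphate colour detection is probed; plate controls were DMSO wells with completed Scp-1 reaction for no effect and substrate wells lacking enzyme for full effect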
Scp1 DSF – binds human Scp-1, shifting its melting temperature. shares compounds with Scp-1 inhibitor. Recombinant SCP1, Sypro Orange thermal shift Tm. thermal shift relative to vanadate control, % at 40 µM. 1,500 tested, 25% active;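 active = substances whose mean melting-temperature shift, as a percentage of the reference inhibitor's shift, reaches about 5.3%, limit read from the data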;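 also: 0% = Tm of DMSO wells and 100% = Tm with sodium orthovanadate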
The depositor's hits bear a star; · = no result given.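 The calls were made as follows, unless noted: active = inhibition of at least 30% at 20 µM; inactive = the rest.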

SMILES	DNMT1 inh	STEP block	Scp-1 inhibitor	SUMO1 PPI mod	LMPTP block	SUMO HTRF inh	Scp1 confirm	Scp-1 MG ctr	Scp1 DSF
O=C(CCC1CCCN(C(=O)C2=CCCCC2)C1)N1CCN(c2ccccn2)CC1 (stereo not drawn)	0	-2	1	-3	0	18	·	·	·
CN(c1ccc(C(=O)NCc2cccnc2)cc1)S(=O)(=O)c1ccc(Cl)cc1	0	-2	1	4	-1	-7	·	·	·
Fc1cc(F)c(NC(=S)N2CCOCC2)c(F)c1	0	-1	95*	-5	-3	10	-6	-13	·
CC(/C=C/c1ccco1)=N\NC(=O)c1cc(Cl)ccc1O	49	2	54*	36	0	34	68*	-13	16*
O=C(Cc1ccc(S(=O)(=O)N2CCOCC2)s1)Nc1ccc(N2CCOCC2)cc1	2	3	4	-11	2	-5	·	·	·
Cc1ccccc1Nc1nnc(SCC(=O)NC(=O)Nc2ccc3c(c2)OCCO3)s1	·	·	·	·	·	-3	·	·	·
O=C(CCN1C(=O)/C(=C/c2ccc3c(c2)OCO3)SC1=S)NNC(=O)c1cccnc1	-2	2	62*	-12	7	-18	46*	-9	0
CN(C)C(=O)c1ccc(NC(=O)c2cc(-c3ccco3)nc3ccccc23)cc1	50*	13	66*	-12	12	42	58*	-5	5
Cc1ccc(-c2nc(NC(=O)CSc3nnc4scc(-c5ccccc5)n34)ns2)cc1	32	1	64*	-4	13	-4	65*	-7	0
COc1cccc(NS(=O)(=O)c2cc3c(cc2C)N(C(C)=O)CCO3)c1	-1	2	87*	-1	-1	10	-24	-20	·
O=C(Nc1ccc(S(=O)(=O)NC2=NCCCCC2)cc1)c1cccc(S(=O)(=O)N2CCOCC2)c1	3	-6	50*	8	57*	·	-1	-5	·
Cc1cnc(C(=O)OCC(=O)Nc2ccc(Br)c(C)c2)cn1	13	-1	-3	8	-1	·	·	·	·
Cc1cc(C=O)c(C)n1-c1cccc(C(=O)O)c1	41	4	53*	0	-1	10	52*	-13	-4
Cc1nnc(NC(=O)c2ccccc2Oc2ccccc2)s1	4	-2	2	-4	-2	5	·	·	·
O=C(O)c1ccc(COc2ccccc2/C=C2\NC(=O)N(Cc3ccc(F)cc3)C2=O)cc1	3	2	63*	-10	1	1	66*	-10	3
O=[N+]([O-])c1ccccc1Nc1cccc(F)c1	-1	3	-13	-39	1	·	·	·	·
Cc1cc(C)cc(OCC(=O)NNC(=O)CC(C)c2ccccc2)c1 (stereo not drawn)	-1	3	·	1	-1	·	·	·	·
O=C1CCC(CCC(=O)N2CCCC(C(=O)c3cccc(C(F)(F)F)c3)C2)=NN1 (stereo not drawn)	-14	1	-8	3	0	8	-9	-4	·
Cc1ccc2[nH]c(O)c(N=NC(=O)c3ccc(NS(=O)(=O)c4cccs4)cc3)c2c1	-8	58*	100*	31	44	46	58*	-16	-10
Cc1ccc([C@@H]2CC(=O)[C@@H]3CN(S(=O)(=O)c4ccc(C)cc4)[C@H](c4ccccc4F)C[C@@H]3N2S(=O)(=O)c2ccc(C)cc2)cc1	-4	0	·	4	1	·	·	·	·
N=C1S/C(=C\c2ccco2)C(=O)N1c1ccc2c(c1)OCO2	9	13	79*	2	28	·	46*	-16	-3
Clc1ccc(OCc2nn3c(-c4ccco4)nnc3s2)c(Cl)c1	39	4	81*	0	32	36	70*	-11	2
O=[N+]([O-])c1ccc2cn(C3OC(CO)C(O)C3O)nc2c1 (stereo not drawn)	0	0	·	-37	-3	·	·	·	·
N#CCOc1coc(CN2CCN(c3ccccc3)CC2)cc1=O	1	1	2	17	-2	6	·	·	·
COc1cccc(CNC(=O)CN(C)S(=O)(=O)c2ccc3c(c2)n(C)c(=O)c(=O)n3C)c1	2	2	-7	5	-1	8	-1	0	·
SMILES	DNMT1 inh	STEP block	Scp-1 inhibitor	SUMO1 PPI mod	LMPTP block	SUMO HTRF inh	Scp1 confirm	Scp-1 MG ctr	Scp1 DSF
C[C@@H]1CN([C@@H](C)CO)C(=O)c2cc(NS(C)(=O)=O)ccc2O[C@@H]1CN(C)Cc1ccc(C(F)(F)F)cc1	9	-5	58*	-5	0	·	15	-2	·
O=Cc1c(Cl)[nH]c(=O)n1-c1ccccc1	1	1	-8	-6	-2	8	·	·	·
Cn1nc(-c2ccc(C(=O)Nc3ccc(F)cc3)cc2)c2ccccc2c1=O	-1	12	60*	4	3	31	42*	-16	-11
O=C(COC(=O)c1ccc(Br)o1)Nc1ccc2c(c1)OCCO2	-2	-3	-3	-1	-1	·	·	·	·
O=C(NCc1cccnc1)C1CCN(C(=O)c2ccc(Cl)cc2Cl)CC1	-3	2	-5	3	0	-2	·	·	·
Cc1cccc(C)c1NC(=O)COC(=O)c1cc[n+]([O-])cc1	4	-2	0	-12	-1	·	·	·	·
COc1ccc2c(c1)c(=O)oc1c(C)c(OCC(=O)N3CCc4ccccc4C3)ccc12	32	-2	-3	2	1	31	·	·	·
COc1ccccc1C(=O)COC(=O)C1CCN(S(=O)(=O)c2ccccc2)CC1	-3	0	·	3	-1	·	·	·	·
CC1CN(C(=O)COc2ccc3c(-c4ccccc4)cc(=O)oc3c2)CC(C)O1 (stereo not drawn)	2	0	-8	-24	-2	·	·	·	·
O=C(N/N=C/c1cccnc1)c1ccccc1Cl	-2	-2	-4	2	-2	13	·	·	·
O=C(NOCc1cscn1)Nc1ccccc1	5	0	7	1	0	·	·	·	·
O=C(Nc1ccc2c(c1)C(=O)NC2=O)c1cccc(Cl)c1	28	22	54*	3	3	6	66*	-14	0
CCNc1nc(NCC)n2c(SCC(=O)Nc3cccc(Cl)c3)nnc2n1	18	2	54*	13	0	·	50*	-14	-12
